From PubChem
In the library only some 4.5% were active in any assay of this set; here they are far more common.
MrgX1 PAM: human MrgX1 positive allosteric modulation, primary screen. Q96LB2. MrgX1-HEK293, Fluo-4 calcium flux, FDSS; active compounds read high. B-score at 10 µM. actives 0.63% (n = 310,000);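 active = plate-corrected calcium response at least 3 library SD above typical, normal starting fluorescence, not activating the receptor alone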;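 also: compound read alongside a low EC10 to EC30 dose of BAM8-22 agonist; peak minus trough fluorescence over baseline measured at the second addition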
Target sequence (Q96LB2 whole entry, looked up): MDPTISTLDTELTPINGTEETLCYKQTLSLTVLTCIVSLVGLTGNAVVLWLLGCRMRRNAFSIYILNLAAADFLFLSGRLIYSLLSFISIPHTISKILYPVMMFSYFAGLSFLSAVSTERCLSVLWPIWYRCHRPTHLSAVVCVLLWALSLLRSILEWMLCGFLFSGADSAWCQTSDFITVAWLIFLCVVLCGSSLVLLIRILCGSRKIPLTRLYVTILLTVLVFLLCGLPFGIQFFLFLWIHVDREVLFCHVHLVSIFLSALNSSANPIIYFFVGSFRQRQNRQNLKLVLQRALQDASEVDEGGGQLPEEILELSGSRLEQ
PHOSPHO1 block: blocks human PHOSPHO1 phosphatase activity. inhibition, % at 13.3 µM. actives 1.1% (n = 290,000). recombinant PHOSPHO1, absorbance phosphatase assay. Q8TCT1; in the data active = inhibition above about 60%
Target sequence (Q8TCT1 whole entry, looked up): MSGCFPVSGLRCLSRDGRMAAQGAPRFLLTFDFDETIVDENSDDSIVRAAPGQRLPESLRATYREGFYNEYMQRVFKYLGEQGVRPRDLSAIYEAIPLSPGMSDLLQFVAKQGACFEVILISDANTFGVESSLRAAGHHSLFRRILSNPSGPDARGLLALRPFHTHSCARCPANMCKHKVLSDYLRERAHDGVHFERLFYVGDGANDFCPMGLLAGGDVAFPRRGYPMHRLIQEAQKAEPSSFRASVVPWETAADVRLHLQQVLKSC
RGS4 pot: RGS4 potentiation or activation. B-score at 10 µM. AID 463111. actives 0.92% (n = 310,000). HEK293 M3R/inducible RGS4, carbachol calcium flux Fluo4; active compounds read low;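 active = B-score of the integrated calcium signal more than 4 SD below the library mean, with starting fluorescence not abnormally high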;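 also: negative B-score means reduced calcium response which marks RGS4 activation or potentiation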
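test system = HEK293 cells with stable M3R and inducible RGS4 | schedule = recording 10 s baseline at 1 Hz, 100 s post-agonist | technique = Fluo4-AM (2 µM) calcium-flux fluorescence, kinetic read | measure = Agonist-evoked peak-minus-minimum fluorescence over baseline, integrated ratio, B score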
RGS4 inh: human RGS4 inhibition. P49798. HEK293 M3R/RGS4 inducible, Fluo-4 calcium flux; active compounds read high; triggered by carbachol at its EC20. actives 0.45% (n = 310,000). B-score at 10 µM;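 active = B-score, a plate-corrected calcium signal, over three deviations above library mean, with baseline fluorescence within five deviations of library mean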;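 also: RGS4 expression induced by doxycycline in cells with stable M3 receptor; B-score is computed from the integrated fluorescence ratio over baseline after carbachol; higher B-score means a larger calcium signal and so more RGS4 inhibition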
MrgX1 antagonist: blocks BAM8-22 activation of human MrgX1 receptor; MRGX1-HEK293 calcium flux, Fluo-4, BAM8-22 antagonism; active compounds read low; AID 588676; B-score at 10 µM; actives 1.3% (n = 310,000);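 active = calcium-response B-score plate-corrected more than 3 library SD below zero, starting fluorescence within 5 deviations, no agonist response on first addition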;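 also: peak minus trough fluorescence over baseline after final BAM8-22 challenge near maximal dose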
MrgX1 ag: activates human MrgX1 receptor signaling; Q96LB2; B-score at 10 µM; actives 0.44% (n = 310,000); AID 588627; MrgX1-HEK293 cells, Fluo-4 calcium fluorescence, agonist mode; active compounds read high;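 active = calcium response B-score plate-corrected fluorescence ratio at least 3 library SD, with starting fluorescence B-score inside 5 SD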
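Assay system: stable human MrgX1 HEK293 cell line. Quantity: 15,000 cells per well. Schedule: cells plated overnight, dye loaded 0.5 h 37 °C, 0.5 h room temperature. Detection: Fluo-4 NW calcium-flux fluorescence, kinetic read. Read-out basis: peak-minus-minimum fluorescence over baseline, converted to B scores. Control set: positive and negative control wells on each plate.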
Numbers without * were called inactive; i = inactive; x = not tested or not shown.

SMILES | MrgX1 PAM | PHOSPHO1 block | RGS4 pot | RGS4 inh | MrgX1 antagonist | MrgX1 ag
COC(=O)c1c(NC(=O)Cc2ccccc2)sc(C)c1C | i | 7 | i | i | i | i
S=c1[nH]nc(-c2cnccn2)n1-c1ccccc1 | i | -27 | i | i | i | i
O=C(COC(=O)CCc1ccc(S(=O)(=O)N2CCOCC2)cc1)NCc1ccccc1 | 6.8* | -14 | i | i | i | i
O=C(O)CCCNC(=O)Cc1ccccc1 | i | 42 | i | i | i | i
CC[n+]1c(/C=C/Nc2ccccc2)sc2ccccc21 | i | 98* | i | i | i | i
CC(=O)Nc1ccc(N2C(=O)CSC2c2cccc([N+](=O)[O-])c2)cc1 (stereo not drawn) | i | -95 | i | i | i | i
COC(CNc1nc(SC)nc2sc3c(c12)CCN(C)C3)OC | i | x | i | i | i | i
Cc1nnc(SCC(=O)c2ccc(C(C)C)cc2)s1 | i | 29 | i | i | i | i
O=C(CSc1nnc(NC(=O)c2ccccc2Cl)s1)Nc1ccc2c(c1)oc1ccccc12 | i | 7 | i | i | -4.6* | i
COc1ccc(Cl)cc1NC(=O)CN(C)C(=O)c1ccc(N2CCCCC2)c([N+](=O)[O-])c1 | i | x | i | i | i | i
COc1ccc(OC)c(NC(=O)COC(=O)CCCN2C(=O)c3ccccc3C2=O)c1 | i | 7 | i | i | -9* | i
Cc1ccccc1CN(c1ccc(C(=O)NCc2ccccn2)cc1)S(C)(=O)=O | i | 38 | i | i | i | i
Cc1ccc(S(=O)(=O)NNc2ccccc2)c(C)c1 | i | 76* | x | x | i | i
CCOC(=O)C1=C(C)N(C)C(=O)NC1c1c(OC)ccc2ccccc12 (stereo not drawn) | i | 8 | i | i | i | i
Cc1ccc(NC(=O)c2cc(-c3ccc(F)cc3)on2)cc1C | i | -5 | i | i | i | i
O=C1/C(=C/C=C/c2ccccc2)Oc2c1ccc(O)c2CN1CCN(CCO)CC1 | i | 32 | i | i | -5.7* | i
CCOc1ccc(N2CC(=O)Nc3ccccc3NCC2=O)cc1 | i | 7 | i | i | -5.9* | i
COc1ccc(NC(=O)N2CCN(c3nc(-c4cccc(OC)c4)cs3)CC2)cc1 | i | 7 | -7* | i | i | i
O=C(O)c1cccnc1SC1CC(=O)N(c2ccc(OC(F)F)cc2)C1=O (stereo not drawn) | i | 46 | i | i | i | i
Cc1cccc(-n2c(-c3csc(C)c3)n[nH]c2=S)c1 | i | 99* | i | i | i | i
COc1ccc(OC)c(NC(=O)CSc2nnc(Cc3cccn3C)n2CCc2ccccc2)c1 | i | 69* | i | i | i | i
CCn1cc([N+](=O)[O-])nc1C | i | -9 | i | i | -7.5* | i
O=c1c2c3n(c(=S)nc2[nH]n1-c1ccccc1)CCCCC3 | i | 82* | i | i | i | i
COc1ccc(-c2cc(-c3ccccc3)c(C#N)c(SCC(=O)O)n2)cc1 | i | x | i | i | i | i
CCCc1cc(-c2n[nH]c(=S)n2CC(C)C)cs1 | i | -10 | i | i | i | i
SMILES | MrgX1 PAM | PHOSPHO1 block | RGS4 pot | RGS4 inh | MrgX1 antagonist | MrgX1 ag
COc1ccc(CC(=O)Nc2ccccc2N2CCOCC2)cc1OC | i | -12 | i | i | i | i
S=c1[nH]nc(-c2c[nH]c3ccccc23)o1 | i | -14 | i | i | i | i
O=c1nc2s/c(=C\c3ccc(-c4ccccc4[N+](=O)[O-])o3)c(=O)n2nc1-c1ccccc1 | x | 74* | i | i | x | x
Cc1onc(-c2ccccc2Cl)c1C(=O)Nc1nnc(C(C)C)s1 | i | 1 | i | i | i | i
NC(=O)c1sc2nc3c(c(-c4ccco4)c2c1N)CCCC3 | i | 20 | i | i | i | i
FC(F)(F)c1cc(-c2ccccc2)nc(N2CCOCC2)n1 | i | 74* | i | i | i | i
O=C(c1ccc2oc(CCc3ccccc3)nc2c1)N1CC[C@H](O)C1 | i | 12 | i | i | i | i
COc1ccc(N(CC(=O)N2CCN(C)CC2)S(=O)(=O)c2cc(C)ccc2OC)cc1Cl | i | 53 | i | i | i | i
CC(C)c1[nH]nc2c1C(c1cccnc1)C(C#N)=C(N)O2 (stereo not drawn) | i | -12 | i | i | i | i
O=C(NC(=S)Nc1ccccc1Cl)c1csnn1 | i | 65* | i | i | i | i
CCC(C)(C)NC(=O)/C=C/c1cnc2ccccc2n1 | i | 1 | i | i | -4.7* | i
CSC1=NCCN1S(=O)(=O)c1ccccc1 | i | 48 | i | i | i | i
COc1ccc(-n2c(-c3ccc(Br)cc3)c[n+]3c2SC(C)C3)cc1 (stereo not drawn) | i | 27 | i | i | i | i
c1ccc(Nc2nc3ccccc3n3nnnc23)cc1 | i | 8 | i | i | i | i
CCC(=O)N1CCN(c2ccc(NC(=O)c3ccccc3)cc2)CC1 | i | 63* | i | i | i | i
Oc1ccc(-c2cn3c(n2)SCC3)cc1 | i | 98* | i | i | i | i
O=[N+]([O-])c1ccc2oc(C(O)c3cccc(Cl)c3)cc2c1 (stereo not drawn) | 8.5* | x | i | i | i | i
COc1ccc(CNC(=O)c2cc(SC)ccc2Cl)cc1OC | i | -18 | i | i | i | i
Cc1cc(-n2c(C)cc(C(=O)CSc3ccc4c(c3)OCCO4)c2C)no1 | i | 71* | i | i | i | i
